Assay outcomes (PubChem)
rCAG binder – binders of r(CAG) RNA repeats, primary screen, biochemical, fluorescence | r(CAG) RNA repeat, TO-PRO-1 dye displacement fluorescence | inhibition, % at 3 µM | 370,000 compounds, 1.3% hits;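 active means inhibition above the plate cutoff, the mean of all test compounds on that plate plus 3 SD, cut at about 35% in these data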;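 further: higher means more dye released from RNA so lower well fluorescence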
mABHD4 FP – ABHD4 inhibitors, primary screen, biochemical, fluorescence polarization, mouse; inhibition, % at 8.92 µM; 370,000 compounds, 0.54% hits; AID 720543, 2013; purified mABHD4, FP-Rh probe fluorescence polarization;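 active means inhibition exceeding the mean over every tested compound plus 3 SD, cut at about 30% in these data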
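Test system: mABHD4 protein; Read-out basis: % inhibition; Incubation: 45 min + 60 min at 25 °C; Repeats: single replicate; Technique: fluorescence polarization with parallel and perpendicular emission, 525/598 nm; Compound: 8.92 µM, single dose; Benchmarks: full inhibition S159A mutant plus DMSO, zero as sample-well median.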
PRMT1 FP inh – PRMT1 methyltransferase inhibitors, primary screen, biochemical, fluorescence polarization; Protein arginine N-methyltransferase 1 (Homo sapiens), Q99873; recombinant PRMT1, activity-based probe fluorescence polarization; inhibition, % at 2.79 µM; 370,000 compounds, 1.3% hits; AID 652257, 2013;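 active means inhibition above about 21% made by adding two undisclosed values, limit read from the data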
SIAE inh – human SIAE inhibitors, primary screen, biochemical, fluorescence polarization, FP-Rh probe, 1536-well HTS; Sialate O-acetylesterase (Homo sapiens), Q9HAT2; SIAE FP-Rh probe binding; inhibition, % at 9.66 µM; 370,000 compounds, 0.69% hits;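 active means inhibition above a cutoff: mean of compounds within the control limits plus 3 SD of those, cut at about 17% in these data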
HTRA1 inhibitor – HTRA1 serine protease inhibitors, primary screen, biochemical, fluorescence polarization, HTS; recombinant HTRA1, FP-rhodamine activity-based probe; inhibition, % at 5.96 µM; 340,000 compounds, 0.5% hits; AID 504803, 2011; in the data active means inhibition above about 36%
Target sequence (Q92743 whole entry, looked up): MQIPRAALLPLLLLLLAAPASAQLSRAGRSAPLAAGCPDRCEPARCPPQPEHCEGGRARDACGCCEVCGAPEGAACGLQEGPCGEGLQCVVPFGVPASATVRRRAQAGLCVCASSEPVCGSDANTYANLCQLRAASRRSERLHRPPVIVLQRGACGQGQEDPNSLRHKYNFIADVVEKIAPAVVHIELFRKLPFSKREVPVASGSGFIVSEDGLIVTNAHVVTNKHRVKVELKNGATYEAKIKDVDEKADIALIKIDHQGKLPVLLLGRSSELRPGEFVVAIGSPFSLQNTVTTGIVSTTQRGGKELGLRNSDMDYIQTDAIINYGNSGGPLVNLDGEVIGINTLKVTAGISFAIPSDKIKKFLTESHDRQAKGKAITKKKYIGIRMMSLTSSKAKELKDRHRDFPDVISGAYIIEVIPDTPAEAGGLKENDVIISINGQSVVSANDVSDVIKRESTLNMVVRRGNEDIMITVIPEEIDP
SIAE inh conf – human SIAE inhibitors, retest, confirmation, biochemical, fluorescence polarization, FP-Rh probe, triplicate; inhibition, % at 9.66 µM; SIAE FP-Rh activity-based probe; 2,300 compounds, 13% hits; shares compounds with SIAE inh;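 active means mean inhibition of the replicates above the hit cutoff set in the primary screen, cut at about 17% in these data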;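 further: inhibitors lower polarization as more probe stays unbound to SIAE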
Large screens that a line does not name were inactive (follow-up assays come after a bar, where shown). Sampled rows, rich in hits. Any-hit rate of the full collection: about 3.3%.

CCc1cc(/C(Cc2csc(C)n2)=N/O)c(O)cc1O	SIAE inh 19.2 | SIAE inh conf inactive
O=c1[nH][nH]c(=O)n1-c1ccccc1	SIAE inh 20.5 | SIAE inh conf inactive
COc1ccc(C(=O)N2CCCC(C)(C(=O)NS(=O)(=O)C3CC3)C2)c(OC)c1 (stereo not drawn)	none (no result: HTRA1 inhibitor)
CCOC(=O)c1c(OCC)[nH]c2c1cc(O)c1ccccc12	SIAE inh 28 | SIAE inh conf inactive
Cc1nc(Cl)c(N=Cc2cccc([N+](=O)[O-])c2)c(Cl)n1	SIAE inh 17.7 | SIAE inh conf inactive
CSc1cccc(NC(=S)N(CCN(C)C)C(C)c2ccncc2)c1 (stereo not drawn)	SIAE inh 23.1 | SIAE inh conf inactive
O=C1NC(=Nc2ccc3ccccc3c2)S/C1=C/c1ccco1	rCAG binder 44.1, SIAE inh 32.3 | SIAE inh conf inactive
COc1cccc(NC(=O)N2CCCC2)c1	SIAE inh 18.5 | SIAE inh conf inactive
Cc1cccc(NC(=O)CSc2nnc(-c3ccncc3)n2CC2CCCO2)c1 (stereo not drawn)	none
CCC1OC(C(C)C)Cc2[nH][nH]c(=O)c21 (stereo not drawn)	SIAE inh 17 (no result: HTRA1 inhibitor) | SIAE inh conf inactive
COc1ccccc1NCCC(=O)OCC(=O)NCc1ccco1	SIAE inh 26.9 | SIAE inh conf inactive
COC(=O)[C@]12C[C@H](CC(=O)NCc3cccs3)C(=O)N(Cc3cccc4ccccc34)C1=C[C@H](C(C)(C)C)O[C@@H]2C	none (no result: HTRA1 inhibitor)
COCCNC(=O)c1nc2ccccc2s1	SIAE inh 19 | SIAE inh conf inactive
COc1cccc(Nc2nc(-c3cccc(N4C(=O)c5ccccc5C4=O)c3)cs2)c1	SIAE inh 24.4 | SIAE inh conf inactive
CCCNc1c(NC(C)=O)c(=O)oc2ccccc12	none
COC(=O)[C@@]12CCCCC3=C1N(CCC3)C(=O)[C@H]2CC(=O)N1CCCCC1	none (no result: HTRA1 inhibitor)
COc1cc(CCC(=O)OCC(=O)Nc2sccc2C(N)=O)cc(OC)c1OC	none
Clc1ccc(CSc2nnc(-c3cccs3)o2)cc1Cl	none (no result: HTRA1 inhibitor)
O=C(/C=C/c1ccccc1)NC(=S)Nc1ccccc1O	SIAE inh 24 | SIAE inh conf inactive
CC(COc1ccc([N+](=O)[O-])cc1Cl)CN1CCC(C(O)(c2ccccc2)c2ccccc2)CC1 (stereo not drawn)	none (no result: HTRA1 inhibitor)
COc1ccc2[nH]c(C)c(CCNC(=S)Nc3ccccc3C)c2c1	none
COc1c(Cl)cc(C(=O)NN)cc1Cl	none
O=C(NCc1ccco1)C1CCCN(S(=O)(=O)c2ccccc2F)C1 (stereo not drawn)	none (no result: HTRA1 inhibitor)
CC(C)NCC(=O)NC12CC3CC(CC(C3)C1)C2	SIAE inh 21 | SIAE inh conf inactive
Nc1nnn(CC(=O)N/N=C/c2cn[nH]c2-c2ccccc2)n1	SIAE inh 21 | SIAE inh conf inactive
Cc1cc(N2CCNC[C@@H]2C)ccc1N1CCN(Cc2ccccc2)[C@@H](C)C1	none (no result: HTRA1 inhibitor)
Clc1ccc(NNc2ccnc3cc(Cl)ccc23)cc1	none
CC(C)CC(=O)NC(=S)NNC(=O)c1ccc([N+](=O)[O-])cc1	SIAE inh 30.8 | SIAE inh conf inactive
Cc1nc(NC(=O)COC(=O)c2ccc(CO)cc2)c(Cl)cc1Cl	none
Cc1cccc(NC(=O)c2cccc(C(=O)Nc3cccc(C)c3)n2)c1	none
COc1ccc(Br)cc1CNc1ccc2[nH]c(=O)[nH]c2c1	none
Cn1ncc(Br)c1N1C(=O)CCC1=O	SIAE inh 19.8 (no result: HTRA1 inhibitor) | SIAE inh conf inactive
CN(C)c1ccc(CCc2ccc(N)cc2)cc1	none
O=C(OCC(=O)c1c[nH]c2ccccc12)c1cccc([N+](=O)[O-])c1	SIAE inh 21.3 | SIAE inh conf inactive
COC(=O)C1=C(NC(=O)COc2ccc(Cl)cc2Cl)CCS1	SIAE inh 20.3 | SIAE inh conf inactive
COc1ccc(Nc2nc(N)c([N+](=O)[O-])c(NCc3ccccc3)n2)cc1	SIAE inh 24 | SIAE inh conf inactive
CCCCNC(=O)C[C@@H]1C(=O)N2CCCC3=C2[C@@]1(C(=O)OC)CCCC3	none (no result: HTRA1 inhibitor)
CC(=O)c1ccc(OC(=O)CCN2c3ccccc3Sc3ccccc32)cc1	SIAE inh 18.9 | SIAE inh conf inactive
Cc1cccc(C)c1OCc1cn(CC(=O)c2ccc(O)cc2)nn1	none
CS(=O)(=O)N(CC(=O)NCCSCc1c(F)cccc1Cl)c1ccc2c(c1)OCO2	SIAE inh 18.3 | SIAE inh conf inactive
C[C@H](O)[C@@H]1CN2CCc3c([nH]c4c(-c5ccc6c(c5)OCO6)cccc34)[C@@H]2C[C@@H]1N(C)C(=O)c1ccco1	none (no result: HTRA1 inhibitor)
Nc1ccc2nc(-c3ccccn3)[nH]c2c1	SIAE inh 51 | SIAE inh conf inactive
CCn1c2ccccc2c2cc(NC(=O)COC(=O)c3ccc(O)cc3)ccc21	SIAE inh 17 | SIAE inh conf inactive
CC1CCN(Cc2c(O)ccc3c2O/C(=C\c2ccco2)C3=O)CC1	none (no result: rCAG binder, mABHD4 FP, PRMT1 FP inh, SIAE inh)
C[C@H](O)[C@@H]1CN2CCc3c([nH]c4ccccc34)[C@@H]2C[C@@H]1N(C)C(=O)Nc1cccc2ccccc12	SIAE inh 21.9 (no result: HTRA1 inhibitor) | SIAE inh conf inactive
O=C1/C(=C\c2ccc(O)cc2)SC(=S)N1c1cccnc1	none
Cn1ccc2c(N3CCCC3)cc3c(c21)C1CCC3O1 (stereo not drawn)	SIAE inh 20.2 (no result: HTRA1 inhibitor) | SIAE inh conf inactive
S=c1[nH]nc(-c2ccccc2)n1/N=C/C=C/c1ccco1	none
Clc1ccc(C2Nc3cccc4cccc(c34)N2)cc1Cl	none
Cc1nc(C#N)c(N/N=C/c2cccc(Cl)c2)o1	none
O=C(NCC1CCCO1)c1ccccc1 (stereo not drawn)	SIAE inh 17.4 | SIAE inh conf inactive
CCn1c2ccccc2c2cc(NC(=O)c3ccccc3[N+](=O)[O-])ccc21	SIAE inh 21 | SIAE inh conf inactive
CNC(=O)C1(C)CCN1C(=O)c1ccccc1CCc1ccccc1 (stereo not drawn)	none (no result: HTRA1 inhibitor)
COC(=O)[C@@]12CCCCC3=C1N(CCC3)C(=O)[C@H]2CC(=O)N1CCN(C(=O)C2CC2)CC1	none (no result: HTRA1 inhibitor)
Nc1nc(N)c2cc(Sc3ccc(Cl)cc3)ccc2n1	none
O=C(Nc1ccc(Cl)cc1)c1ccc2ncsc2c1	none
O=C(Nc1ccc(F)cc1)Nc1cc(S(=O)(=O)N2CCOCC2)ccc1N1CCCC1	SIAE inh 20.2 | SIAE inh conf 17.4
CN(C)CCCn1c(NCc2ccc3c(c2)OCO3)nc2ccccc21	SIAE inh 17.7 | SIAE inh conf inactive
O=C(Nc1ccc(Cl)cc1Cl)c1ccc2c(c1)OCCO2	none
Cc1cc(-c2nnc(SCC(=O)Nc3cccc4ccccc34)n2N)n[nH]1	none (no result: HTRA1 inhibitor)
